From ChEMBL document CHEMBL4400525, “Toward a treatment of diabesity: In vitro and in vivo evaluation of uncharged bromophenol derivatives as a new series of PTP1B inhibitors” (Eur J Med Chem, 2019)

Columns and labels:
[1] = target: T1, Tyrosine-protein phosphatase non-receptor type 11 (Homo sapiens, UniProt Q06124); assay: Inhibition of SHP2 (unknown origin)
T1 sequence (Q06124 whole entry): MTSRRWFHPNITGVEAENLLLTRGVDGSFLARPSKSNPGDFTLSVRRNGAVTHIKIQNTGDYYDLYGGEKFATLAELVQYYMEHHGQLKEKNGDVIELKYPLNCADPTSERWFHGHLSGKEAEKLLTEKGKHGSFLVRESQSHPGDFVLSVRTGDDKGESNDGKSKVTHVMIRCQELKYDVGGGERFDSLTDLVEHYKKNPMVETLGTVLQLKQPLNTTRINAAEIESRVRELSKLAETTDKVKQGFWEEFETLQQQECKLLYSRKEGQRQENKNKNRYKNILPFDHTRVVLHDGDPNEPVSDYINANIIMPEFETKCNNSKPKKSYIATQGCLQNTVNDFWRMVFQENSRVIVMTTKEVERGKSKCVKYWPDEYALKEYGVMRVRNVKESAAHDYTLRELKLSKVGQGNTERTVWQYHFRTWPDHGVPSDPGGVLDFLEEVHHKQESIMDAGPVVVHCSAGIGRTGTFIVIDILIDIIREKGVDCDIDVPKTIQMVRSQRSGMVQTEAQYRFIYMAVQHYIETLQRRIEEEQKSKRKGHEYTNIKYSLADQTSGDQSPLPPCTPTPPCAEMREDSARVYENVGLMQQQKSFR

Homo sapiens = organism: Homo sapiens; assay: Selectivity ratio of IC50 for PTP1B A27S mutant (unknown origin) to IC50 for PTP1B (unknown origin)
[2] = target: T2, Tyrosine-protein phosphatase non-receptor type 1 (Mus musculus) (UniProt P35821); assay: (§1) Inhibition of PTP1B in mouse C2C12 cells assessed as suppression of PA-induced insulin resistance by measuring increase in insulin-mediated IRS1 phosphorylation at Y632 residue preincubated for 1 hr followed by palmitic acid stimulation for 16 hrs and subsequent insulin addition measured after 30 mins by Western blot analysis; format: cell-based
T2 sequence (whole entry): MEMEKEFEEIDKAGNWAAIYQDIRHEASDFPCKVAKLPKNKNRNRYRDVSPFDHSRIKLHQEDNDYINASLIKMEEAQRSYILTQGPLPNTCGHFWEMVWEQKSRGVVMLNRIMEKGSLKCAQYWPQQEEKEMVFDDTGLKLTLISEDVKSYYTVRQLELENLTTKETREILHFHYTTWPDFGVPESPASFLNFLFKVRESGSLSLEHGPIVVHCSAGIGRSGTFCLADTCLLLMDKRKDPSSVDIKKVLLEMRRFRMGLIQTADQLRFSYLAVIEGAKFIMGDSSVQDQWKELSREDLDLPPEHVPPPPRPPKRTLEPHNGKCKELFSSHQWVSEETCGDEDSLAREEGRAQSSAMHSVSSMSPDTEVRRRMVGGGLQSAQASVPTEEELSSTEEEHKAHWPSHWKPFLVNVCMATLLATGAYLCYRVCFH

[3] = target: T2, Tyrosine-protein phosphatase non-receptor type 1 (Mus musculus); assay: as §1, with “AKT” for “IRS1”, “S473” for “Y632”; format: cell-based
[4] = target: T2, Tyrosine-protein phosphatase non-receptor type 1 (Mus musculus); assay: Inhibition of PTP1B in PA-stimulated mouse C2C12 cells assessed as increase in STAT3 phosphorylation at Y705 residue preincubated for 1 hr followed by palmitic acid stimulation for 16 hrs and measured by Western blot analysis; format: cell-based
Mus musculus = assay: Antiobesity activity in BKS db mouse assessed as decrease in body weight at 100 mg/kg, po administered once daily for 5 weeks relative to control; format: functional; design: scale not given: the % may be the effect or the level left
In short: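 Diabetic BKS db mice, n = 8 per group, were given 100 mg/kg/day orally for five weeks. Vehicle- and metformin-treated db mice and vehicle-treated BKS mice served as controls. Food intake, water intake and body weight were followed weekly, and abdominal fat pads were weighed at the end. Values are mean ± SEM.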

[5] = Acute toxicity in Kunming mouse assessed as effect on food intake at 500 to 2000 mg/kg, po administered as single dose measured for 1 week; format: organism-based; conditions: in vivo, 168 h
[6] = Acute toxicity in Kunming mouse assessed as change in body weight at 500 to 2000 mg/kg, po administered as single dose measured for 1 week; format: organism-based; conditions: in vivo, 168 h
[7] = Sub-acute toxicity in Kunming mouse assessed as change in body weight at 1000 mg/kg, po administered once daily for 14 days measured during compound dosing; format: organism-based; conditions: in vivo, 336 h
In short: (§2)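 Mice were dosed orally with 1000 mg/kg body wt per day for 14 days alongside a vehicle-dosed group. Water intake, food intake and body weight were tracked over the dosing period and reported as mean ± SEM, n = 10.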

[8] = Sub-acute toxicity in Kunming mouse assessed as effect on water intake at 1000 mg/kg, po administered once daily for 14 days measured during compound dosing; format: organism-based; conditions: in vivo, 336 h; in short: as §2
[9] = Acute toxicity in Kunming mouse assessed as visual toxic effect at 500 to 2000 mg/kg, po administered as single dose measured for 1 week; format: organism-based; conditions: in vivo, 168 h
[10] = Sub-acute toxicity in Kunming mouse assessed as visual toxic effect at 1000 mg/kg, po administered once daily for 14 days measured during compound dosing; format: organism-based; conditions: in vivo, 336 h
[11] = Sub-acute toxicity in Kunming mouse assessed as behavioral changes at 1000 mg/kg, po administered once daily for 14 days measured during compound dosing; format: organism-based; conditions: in vivo, 336 h
[12] = Sub-acute toxicity in Kunming mouse assessed as structural changes in heart at 1000 mg/kg, po administered once daily for 14 days measured 24 hrs post last dose by gomori staining based histological analysis; format: organism-based; conditions: in vivo
In short: (§3)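 After 14 days of oral dosing at 1000 mg/kg body wt per day, with vehicle-treated controls, liver, heart, kidney and lung sections were Gomori-stained. Sections were examined for histological structure and cell size.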

[13] = Sub-acute toxicity in Kunming mouse assessed as structural changes in kidneys at 1000 mg/kg, po administered once daily for 14 days measured 24 hrs post last dose by gomori staining based histological analysis; format: organism-based; conditions: in vivo; in short: as §3
[14] = Sub-acute toxicity in Kunming mouse assessed as structural changes in lungs at 1000 mg/kg, po administered once daily for 14 days measured 24 hrs post last dose by gomori staining based histological analysis; format: organism-based; conditions: in vivo; in short: as §3
[15] = Sub-acute toxicity in Kunming mouse assessed as effect on liver size at 1000 mg/kg, po administered once daily for 14 days measured 24 hrs post last dose by gomori staining based histological analysis; format: organism-based; conditions: in vivo; in short: as §3
[16] = Sub-acute toxicity in Kunming mouse assessed as effect on heart size at 1000 mg/kg, po administered once daily for 14 days measured 24 hrs post last dose by gomori staining based histological analysis; format: organism-based; conditions: in vivo; in short: as §3
[17] = Volume of distribution at steady state in specific pathogen free Sprague-Dawley rat at 2 mg/kg, iv or 10 mg/kg, po by LC-MS/MS analysis; format: ADME, organism-based; conditions: in vivo, read-out: Vdss
[18] = Mean residence time in specific pathogen free Sprague-Dawley rat at 2 mg/kg, iv or 10 mg/kg, po by LC-MS/MS analysis; format: ADME, organism-based; conditions: in vivo
[19] = Tmax in specific pathogen free Sprague-Dawley rat at 2 mg/kg, iv by LC-MS/MS analysis; format: ADME, organism-based; conditions: in vivo

## CCOc1ccc(Oc2ccc(-c3cnc(-c4cc(O)c(O)c(Br)c4Br)o3)cc2)cc1
[1]
  IC50: > 36.8 µM
Homo sapiens
  Ratio IC50: 6 to 9
[2]
  inhibition: Dose-dependent effect
[3]
  inhibition: Dose-dependent effect
[4]
  inhibition: Dose-dependent effect
Mus musculus
  Activity: 15%
[5]
  Activity: Non-Toxic
[6]
  Activity: Non-Toxic
[7]
  Activity: Toxic
[8]
  Activity: Non-Toxic
[9]
  Activity: Non-Toxic
[10]
  Activity: Non-Toxic
[11]
  Activity: Non-Toxic
[12]
  Activity: Non-Toxic
[13]
  Activity: Non-Toxic
[14]
  Activity: Non-Toxic
[15]
  Activity: Non-Toxic
[16]
  Activity: Non-Toxic
[17]
  Vd: 4.25 L/kg
[18]
  MRT: 34.8 min
[19]
  Tmax: 5 min
